≈ marks a conversion by molar mass, not a printed value.
Assays:
[1] = system: HOP-92; assay: Cytotoxicity against human HOP92 cells assessed as growth inhibition at 10 uM after 48 hrs by sulphorhodamine B assay; format: functional; details: HOP-92, 48 h, read-out: GI
How it was run: (§1)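 NCI-60 one-dose screen per the NCI Drug Evaluation Branch protocol. Cells given a single 10 µM concentration with 48 h continuous exposure. Growth estimated by sulphorhodamine B protein assay. Result expressed as percentage growth inhibition relative to untreated growth.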

[2] = system: NCI-H23; assay: Cytotoxicity against human NCI-H23 cells assessed as growth inhibition at 10 uM after 48 hrs by sulphorhodamine B assay; format: functional; details: NCI-H23, 48 h, read-out: GI; how it was run: as §1
[3] = Cytotoxicity against human EKVX cells assessed as growth inhibition at 10 uM after 48 hrs by sulphorhodamine B assay; format: functional; details: read-out: GI; how it was run: as §1
[4] = Displacement of methyl green from DNA (unknown origin) after 24 hrs
How it was run: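 DNA-methyl green complex was stirred in 0.05 M Tris-HCl pH 7.5 with 7.5 mmol MgSO4 at 37 °C for 24 h. Compound was dried down from EtOH in tubes and the DNA-methyl green solution added. A630 was read initially and after 24 h dark incubation at room temperature, corrected and normalized to untreated complex. IC50 is the concentration giving a 50% absorbance decrease; mean ± SD, n = 6.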

[5] = system: NCI/ADR-RES; assay: Cytotoxicity against human NCI/ADR-RES cells assessed as growth inhibition at 10 uM after 48 hrs by sulphorhodamine B assay; format: functional; details: read-out: GI; how it was run: as §1
[6] = system: U-251; assay: Cytotoxicity against human U251 cells assessed as growth inhibition at 10 uM after 48 hrs by sulphorhodamine B assay; format: functional; details: U-251, 48 h, read-out: GI; how it was run: as §1
[7] = system: SNB-19; assay: Cytotoxicity against human SNB19 cells assessed as growth inhibition at 10 uM after 48 hrs by sulphorhodamine B assay; format: functional; details: SNB-19, 48 h, read-out: GI; how it was run: as §1
[8] = system: SF-295; assay: Cytotoxicity against human SF295 cells assessed as growth inhibition at 10 uM after 48 hrs by sulphorhodamine B assay; format: functional; details: SF-295, 48 h, read-out: GI; how it was run: as §1
[9] = system: DU-145; assay: Cytotoxicity against human DU145 cells assessed as growth inhibition at 10 uM after 48 hrs by sulphorhodamine B assay; format: functional; details: DU-145, 48 h, read-out: GI; how it was run: as §1
[10] = system: SF-268; assay: Cytotoxicity against human SF268 cells assessed as growth inhibition at 10 uM after 48 hrs by sulphorhodamine B assay; format: functional; details: SF-268, 48 h, read-out: GI; how it was run: as §1
[11] = system: UACC-62; assay: Cytotoxicity against human UACC62 cells assessed as growth inhibition at 10 uM after 48 hrs by sulphorhodamine B assay; format: functional; details: UACC-62, 48 h, read-out: GI; how it was run: as §1
[12] = system: SK-MEL-2; assay: Cytotoxicity against human SK-MEL-2 cells assessed as growth inhibition at 10 uM after 48 hrs by sulphorhodamine B assay; format: functional; details: SK-MEL-2, 48 h, read-out: GI; how it was run: as §1
[13] = system: SK-MEL-5; assay: Cytotoxicity against human SK-MEL-5 cells assessed as growth inhibition at 10 uM after 48 hrs by sulphorhodamine B assay; format: functional; details: SK-MEL-5, 48 h, read-out: GI; how it was run: as §1
[14] = system: UO-31; assay: Cytotoxicity against human UO31 cells assessed as growth inhibition at 10 uM after 48 hrs by sulphorhodamine B assay; format: functional; details: UO-31, 48 h, read-out: GI; how it was run: as §1
[15] = system: CAKI-1; assay: Cytotoxicity against human Caki1 cells assessed as growth inhibition at 10 uM after 48 hrs by sulphorhodamine B assay; format: functional; details: CAKI-1, 48 h, read-out: GI; how it was run: as §1
[16] = system: RXF 393; assay: Cytotoxicity against human RXF393 cells assessed as growth inhibition at 10 uM after 48 hrs by sulphorhodamine B assay; format: functional; details: RXF 393, 48 h, read-out: GI; how it was run: as §1
[17] = system: ACHN; assay: Cytotoxicity against human ACHN cells assessed as growth inhibition at 10 uM after 48 hrs by sulphorhodamine B assay; format: functional; details: read-out: GI; how it was run: as §1
[18] = system: SR; assay: Cytotoxicity against human SR cells assessed as growth inhibition at 10 uM after 48 hrs by sulphorhodamine B assay; format: functional; details: read-out: GI; how it was run: as §1
[19] = system: A498; assay: Cytotoxicity against human A498 cells assessed as growth inhibition at 10 uM after 48 hrs by sulphorhodamine B assay; format: functional; details: A498, 48 h, read-out: GI; how it was run: as §1
[20] = system: RPMI-8226; assay: Cytotoxicity against human RPMI8226 cells assessed as growth inhibition at 10 uM after 48 hrs by sulphorhodamine B assay; format: functional; details: RPMI-8226, 48 h, read-out: GI; how it was run: as §1
[21] = system: MOLT-4; assay: Cytotoxicity against human MOLT4 cells assessed as growth inhibition at 10 uM after 48 hrs by sulphorhodamine B assay; format: functional; details: MOLT-4, 48 h, read-out: GI; how it was run: as §1
[22] = system: K562; assay: Cytotoxicity against human K562 cells assessed as growth inhibition at 10 uM after 48 hrs by sulphorhodamine B assay; format: functional; details: K562, 48 h, read-out: GI; how it was run: as §1
[23] = system: HL-60(TB); assay: Cytotoxicity against human HL-60(TB) cells assessed as growth inhibition at 10 uM after 48 hrs by sulphorhodamine B assay; format: functional; details: HL-60, 48 h, read-out: GI
How it was run: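 NCI-60 one-dose primary screen run to the Drug Evaluation Branch protocol. Cells are exposed to a single 10 µM concentration for 48 h continuously, and growth is read by SRB protein assay. Data are reported as percent growth of treated cells, expressed as % growth inhibition.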

[24] = system: CCRF-CEM; assay: Cytotoxicity against human CCRF-CEM cells assessed as growth inhibition at 10 uM after 48 hrs by sulphorhodamine B assay; format: functional; details: read-out: GI; how it was run: as §1
[25] = system: OVCAR-5; assay: Cytotoxicity against human OVCAR5 cells assessed as growth inhibition at 10 uM after 48 hrs by sulphorhodamine B assay; format: functional; details: OVCAR-5, 48 h, read-out: GI; how it was run: as §1
[26] = system: OVCAR-4; assay: Cytotoxicity against human OVCAR4 cells assessed as growth inhibition at 10 uM after 48 hrs by sulphorhodamine B assay; format: functional; details: OVCAR-4, 48 h, read-out: GI; how it was run: as §1
[27] = system: Hs-578T; assay: Cytotoxicity against human Hs578T cells assessed as growth inhibition at 10 uM after 48 hrs by sulphorhodamine B assay; format: functional; details: read-out: GI; how it was run: as §1
[28] = system: NCI-H522; assay: Cytotoxicity against human NCI-H522 cells assessed as growth inhibition at 10 uM after 48 hrs by sulphorhodamine B assay; format: functional; details: NCI-H522, 48 h, read-out: GI; how it was run: as §1
[29] = system: HT-29; assay: Cytotoxicity against human HT-29 cells assessed as growth inhibition at 10 uM after 48 hrs by sulphorhodamine B assay; format: functional; details: HT-29, 48 h, read-out: GI; how it was run: as §1
[30] = system: MCF7; assay: Cytotoxicity against human MCF7 cells assessed as growth inhibition at 10 uM after 48 hrs by sulphorhodamine B assay; format: functional; details: MCF7, 48 h, read-out: GI; how it was run: as §1
[31] = system: MDA-MB-435; assay: Cytotoxicity against human MDA-MB-435 cells assessed as growth inhibition at 10 uM after 48 hrs by sulphorhodamine B assay; format: functional; details: MDA-MB-435, 48 h, read-out: GI; how it was run: as §1
[32] = system: MDA-MB-468; assay: Cytotoxicity against human MDA-MB-468 cells assessed as growth inhibition at 10 uM after 48 hrs by sulphorhodamine B assay; format: functional; details: MDA-MB-468, 48 h, read-out: GI; how it was run: as §1
[33] = system: HCT-116; assay: Cytotoxicity against human HCT116 cells assessed as growth inhibition at 10 uM after 48 hrs by sulphorhodamine B assay; format: functional; details: HCT-116, 48 h, read-out: GI; how it was run: as §1

Structure (SMILES)	inhibition of growth at 10 µM [1]	inhibition of growth at 10 µM [2]	inhibition of growth at 10 µM [3]	IC50 [4]	inhibition of growth at 10 µM [5]	inhibition of growth at 10 µM [6]	inhibition of growth at 10 µM [7]	inhibition of growth at 10 µM [8]	inhibition of growth at 10 µM [9]	inhibition of growth at 10 µM [10]	inhibition of growth at 10 µM [11]	inhibition of growth at 10 µM [12]	inhibition of growth at 10 µM [13]	inhibition of growth at 10 µM [14]	inhibition of growth at 10 µM [15]	inhibition of growth at 10 µM [16]	inhibition of growth at 10 µM [17]	inhibition of growth at 10 µM [18]	inhibition of growth at 10 µM [19]	inhibition of growth at 10 µM [20]	further results
CC1CCCc2c1nc1nc(SCC(=O)c3ccccc3)nc(N)c1c2-c1ccc(Cl)cc1 (stereo unspecified)	90%	24.7%	26.7%	0.061 µg/mL (≈ 0.128 µM)	12.8%	21.5%	< 10%	23.9%	17%	23.7%	70.8%	14.5%	67%	63%	11.8%	62.2%	29.3%	< 10%	21.2%	69.2%	inhibition of growth at 10 µM [21]: 44.6%; inhibition of growth at 10 µM [22]: 27.7%; inhibition of growth at 10 µM [23]: 22%; inhibition of growth at 10 µM [24]: 60.1%; inhibition of growth at 10 µM [25]: 10%; inhibition of growth at 10 µM [26]: 20%; inhibition of growth at 10 µM [27]: 38.2%; inhibition of growth at 10 µM [28]: 17.5%; inhibition of growth at 10 µM [29]: 21.5%; inhibition of growth at 10 µM [30]: 30%; inhibition of growth at 10 µM [31]: 13%; inhibition of growth at 10 µM [32]: 22.9%; inhibition of growth at 10 µM [33]: 38.4%
CCSc1nc(N)c2c(-c3ccc(Cl)cc3)c3c(nc2n1)C(C)CCC3 (stereo unspecified)	35.2%	15.3%	12.3%	0.127 µg/mL (≈ 0.33 µM)	12.8%	13.6%	< 10%	< 10%	< 10%	< 10%	21.8%	< 10%	< 10%	59%	< 10%	26.6%	30.8%	37.9%	21.7%	33.8%	inhibition of growth at 10 µM [21]: 32.5%; inhibition of growth at 10 µM [22]: 32.4%; inhibition of growth at 10 µM [23]: < 10%; inhibition of growth at 10 µM [24]: 28.4%; inhibition of growth at 10 µM [25]: 12.3%; inhibition of growth at 10 µM [26]: 26.8%; inhibition of growth at 10 µM [27]: 14.2%; inhibition of growth at 10 µM [28]: 21.9%; inhibition of growth at 10 µM [29]: 27.7%; inhibition of growth at 10 µM [30]: < 10%; inhibition of growth at 10 µM [31]: 14.5%; inhibition of growth at 10 µM [32]: 30.8%; inhibition of growth at 10 µM [33]: 18.8%

From ChEMBL document CHEMBL2375313, “Synthesis, in vitro antitumor evaluation and DNA-binding study of novel tetrahydroquinolines and some derived tricyclic and tetracyclic ring systems” (Eur J Med Chem, 2013)
